High-throughput results as filed in PubChem BioAssay.
RGS4 block = RGS4 inhibitors, primary screen, cell-based, HEK293 M3R inducible RGS4, calcium flux | Regulator of G-protein signaling 4 (Homo sapiens), P49798 | Fluo-4 calcium flux; stronger effect = higher value; triggered by carbachol at its EC20 | B-score at 10 µM | 310,000 compounds, 0.45% hits | AID 463165, 2010;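 active = B-score, a plate-corrected calcium signal, over three deviations above library mean, with baseline fluorescence within five deviations of library mean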;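 also: RGS4 expression induced by doxycycline in cells with stable M3 receptor; B-score is computed from the integrated fluorescence ratio over baseline after carbachol; higher B-score means a larger calcium signal and so more RGS4 inhibition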
Target sequence (P49798 whole entry, looked up): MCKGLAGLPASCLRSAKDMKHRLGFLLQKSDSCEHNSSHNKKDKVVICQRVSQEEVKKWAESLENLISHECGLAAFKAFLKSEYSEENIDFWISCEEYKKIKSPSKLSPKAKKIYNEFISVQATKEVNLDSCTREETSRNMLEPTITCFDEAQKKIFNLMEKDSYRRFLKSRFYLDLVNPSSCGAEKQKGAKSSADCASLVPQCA
MrgX1 allo act = positive allosteric modulators of MrgX1, primary screen, HEK293 cells, Fluo-4 calcium flux; Mas-related G-protein coupled receptor member X1 (Homo sapiens), Q96LB2; FDSS; stronger effect = higher value; B-score at 10 µM; 310,000 compounds, 0.63% hits; AID 588675, 2011;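 active = plate-corrected calcium response at least 3 library SD above typical, normal starting fluorescence, not activating the receptor alone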;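 also: compound read alongside a low EC10 to EC30 dose of BAM8-22 agonist; peak minus trough fluorescence over baseline measured at the second addition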
Target sequence (Q96LB2 whole entry, looked up): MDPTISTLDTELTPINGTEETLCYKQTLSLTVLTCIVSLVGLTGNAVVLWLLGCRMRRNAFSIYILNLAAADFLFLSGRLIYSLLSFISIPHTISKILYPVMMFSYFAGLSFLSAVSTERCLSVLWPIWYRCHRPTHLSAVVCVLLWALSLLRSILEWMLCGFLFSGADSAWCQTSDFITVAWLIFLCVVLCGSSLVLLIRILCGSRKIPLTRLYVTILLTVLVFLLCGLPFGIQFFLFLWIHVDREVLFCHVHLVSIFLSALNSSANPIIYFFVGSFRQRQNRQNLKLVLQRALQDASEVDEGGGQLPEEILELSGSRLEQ
Cl transport mod = KCC2 cotransporter modulators, thallium flux, primary screen, cell-based, HEK293 KCC2, FluoZin-2 fluorescence, MLSMR; Solute carrier family 12 member 5 (Homo sapiens), Q9H2X9; KCC2 cells, thallium flux FluoZin-2 fluorescence; B-score of Tl+ flux slope (higher = more flux/activation; lower = inhibition) at 10 µM; 190,000 compounds, 2.2% hits;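 active = thallium flux slope and its plate-corrected score both differing from the plate sample mean at a set confidence after two filtering rounds, in either direction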;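 also: slope of fluorescence scaled to starting intensity during 10 to 20 s after thallium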
MrgX1 ag = agonists of human MrgX1 receptor, primary screen, HEK293 cells, Fluo-4 calcium flux; Fluo-4 calcium fluorescence, agonist mode; stronger effect = higher value; B-score at 10 µM; 310,000 compounds, 0.44% hits; AID 588627, 2011;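 active = calcium response B-score plate-corrected fluorescence ratio at least 3 library SD, with starting fluorescence B-score inside 5 SD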
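System – MrgX1-expressing HEK293 cells · Incubation – cells plated overnight, dye loaded 0.5 h 37 °C, 0.5 h room temperature · Technique – kinetic Fluo-4 NW fluorescence of intracellular calcium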
RGS4 pot = RGS4 potentiators or activators, primary screen, cell-based, HEK293 M3R inducible RGS4, calcium flux. 310,000 compounds, 0.92% hits. B-score at 10 µM. carbachol calcium flux Fluo4; stronger effect = lower value;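 active = B-score of the integrated calcium signal more than 4 SD below the library mean, with starting fluorescence not abnormally high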;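 also: negative B-score means reduced calcium response which marks RGS4 activation or potentiation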
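Detection: kinetic calcium fluorescence imaging with Fluo4-AM dye, 2 µM / Material: HEK293 cells with stable M3R and inducible RGS4 / Schedule: recording 10 s baseline at 1 Hz, 100 s post-agonist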
MrgX1 antagonist = antagonists of human MrgX1 receptor, primary screen, HEK293 cells, Fluo-4 calcium flux; B-score at 10 µM; AID 588676, 2011; 310,000 compounds, 1.3% hits; Mas-related G-protein coupled receptor member X1 (Homo sapiens), Q96LB2; BAM8-22 antagonism; stronger effect = lower value;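 active = calcium-response B-score plate-corrected more than 3 library SD below zero, starting fluorescence within 5 deviations, no agonist response on first addition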;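 also: peak minus trough fluorescence over baseline after final BAM8-22 challenge near maximal dose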
MrgX1 ant reconf = MrgX1 receptor antagonists, duplicate retest, confirmation, HEK293 cells, Fluo-4 calcium flux; shares compounds with MrgX1 antagonist; BAM8-22 calcium flux; stronger effect = lower value; remaining BAM8-22 calcium response % of control (stronger effect = lower value), % at 10 µM; 2,300 compounds, 19% hits;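 active = remaining agonist calcium response no higher than 100% minus 3 SD of agonist-only control wells, with starting fluorescence near control levels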;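 also: agonist BAM8-22 given at a near maximal EC90 to ECmax level; peak minus minimum fluorescence divided by baseline after agonist addition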
HEK293 Ca flux = nonspecific calcium signal in parental HEK293, confirmation, counter-screen for MrgX1 antagonist project, parental HEK293 cells, Fluo-4 calcium flux; shares compounds with MrgX1 antagonist; Fluo-4 calcium fluorescence, FDSS; fluorescence ratio F(max-min)/F0 at 10 µM; 4,000 compounds, 2% hits; AID 624111, 2012;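 active = duplicate-averaged calcium fluorescence ratio at least three times the standard deviation of buffer wells, a nonspecific response in parental cells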
HEK293 Ca counter = calcium response in parental HEK293 cells, primary screen, counter-screen for MrgX1 allosteric activator project, cell-based, Fluo-4 calcium flux, duplicate; fluorescence ratio F(max-min)/F0 at 10 µM; shares compounds with MrgX1 antagonist; 4,000 compounds, 0.4% hits; Fluo-4 fluorescence ratio; stronger effect = higher value;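 active = calcium fluorescence ratio, averaged over duplicates, at least 3 SD of the buffer-well ratio, meaning a nonspecific response in receptor-free cells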;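 also: untransfected parental HEK293 lacking MrgX1 used as counterscreen for MrgX1 allosteric activators; fluorescence change taken during the second addition on a kinetic imager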
HEK293 Ca cntr2 = calcium response in parental HEK293 cells, primary screen, counter-screen for MrgX1 agonist project, cell-based, Fluo-4 calcium flux, duplicate, agonist mode | shares compounds with MrgX1 antagonist | Fluo-4 calcium fluorescence (FDSS); stronger effect = higher value | fluorescence ratio F(max-min)/F0 at 10 µM | 4,000 compounds, 8.7% hits | AID 624115, 2012;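 active = calcium fluorescence ratio at least three times the spread of buffer wells, meaning a non-specific response in parental cells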
* marks the source's active call; other numbers are inactive results; i = inactive; nt = not tested or not shown; ! = not confirmed by another sample. This is a sample that favours compounds with a hit; in the whole collection about 4.7% have one here.

SMILES	RGS4 block	MrgX1 allo act	Cl transport mod	MrgX1 ag	RGS4 pot	MrgX1 antagonist	MrgX1 ant reconf	HEK293 Ca flux	HEK293 Ca counter	HEK293 Ca cntr2
O=C(O)c1ccc(N2CCCCC2)cc1	i	i	1.14	i	i	-6.4*	i	i	i	i
Cc1ccc(N)cc1NC(=O)CN1CCOCC1	i	i	nt	i	i	i	nt	nt	nt	nt
CN(C)C(=O)c1cnc(-c2ccccc2)nc1-c1ccccc1	i	i	nt	i	i	i	nt	nt	nt	nt
O=C(NC1CCCC1)C(c1cccnc1)N(C(=O)c1csnn1)c1ccccc1Cl (centres undefined)	i	i	nt	i	i	i	nt	nt	nt	nt
CCOC(=O)c1ccc(-n2ncc(C(=O)OCC)c2N)cc1	i	i	-0.0134	i	i	i	nt	nt	nt	nt
CCCn1c(NC(=O)c2ccc(C)cc2)nc2ccccc21	i	i	nt	i	i	i	nt	nt	nt	nt
O=C(Nc1cccc(Br)c1)c1ccc(Cl)c(S(=O)(=O)N2CCOCC2)c1	i	i	-0.932	i	i	-4.69*	79.6%*	i	i	i
CCCn1c(=O)n(C)c(=O)c2c(SCC(=O)NCC(c3ccccc3)N(C)C)nc(CC(C)C)nc21 (centres undefined)	i	i	nt	i	i	i	nt	nt	nt	nt
CC(C)(O)C#Cc1ccc(CN2CCCC(CNC(=O)c3ccco3)C2)cc1 (centres undefined)	i	i	nt	i	i	i	nt	nt	nt	nt
COCCn1c(C)cc(C(=O)CSc2nc3nc(C)cc(C)n3n2)c1C	i	i	0.608	i	i	i	nt	nt	nt	nt
CCN(CC)S(=O)(=O)c1cccc(NC(=O)Nc2cccc(C(F)(F)F)c2)c1	i	i	-0.104	i	i	-5.17*	53.4%*	i	i	i
O=C(Nc1ccc(Cl)c(Cl)c1)C1CCN(C(=O)c2ccco2)CC1	i	i	nt	i	i	i	nt	nt	nt	nt
Cc1cccc(CN2CCN(C(=S)Nc3ccccc3)CC2)c1	i	i	-0.373	i	i	-4.96*	i	i	i	i
Cc1ccc(NC(=O)CCc2nnc3ccc(N4CCC(C)CC4)nn23)nc1	i	i	nt	i	i	-7.35*	i	i	i	i
COc1ccc2cc(/C=N/NC(=O)CN(c3ccccc3)S(=O)(=O)c3ccccc3)c(Cl)nc2c1	i	i	-0.555	i	i	i	nt	nt	nt	nt
CC(C)n1nc(C(=O)Nc2nc3ccc(S(C)(=O)=O)cc3s2)c2ccccc2c1=O	i	i	nt	i	i	i	nt	nt	nt	nt
COc1ccccc1NC(=O)N1CCCC1C(=O)NCc1ccccc1 (centres undefined)	i	i	0.142	i	i	-5.69*	i	i	i	i
CCn1c(SCC(=O)Nc2ccc(C(C)=O)cc2)nc2nc3c(cc2c1=O)CCCC3	i	i	nt	i	i	-5.82*	i	i	i	i
O=C(CNC(=S)NC(=O)c1ccc(F)cc1)c1ccccc1	i	i	-1.62	i	i	-4.66*	i	i	i	i
Cc1ccc(C(=O)NCc2ccco2)cc1S(=O)(=O)N1CCCCC1	i	i	-0.41	i	i	-6.7*	i	i	i	i
Cc1[nH]ccc(=O)c1OCc1c(Cl)cccc1Cl	i	i	nt	i	i	-6.66*	i	i	i	i
CCN1CCN(c2nc3c(C)cccn3c(=O)c2/C=C(\C#N)C(=O)NCCOC)CC1	i	i	nt	i	i	i	nt	nt	nt	nt
Cc1nc(N2CCCCC2C)c2c(C)c(C(=O)Nc3cccc(C(F)(F)F)c3)sc2n1 (centres undefined)	i	i	1.67	i	i	i	nt	nt	nt	nt
C(=N\n1cnnc1)/c1ccc2ncccc2c1	i	i	nt	i	i	-4.66*	i	i	i	i
O=[N+]([O-])c1ccc(CS(=O)(=O)c2ncn[nH]2)cc1	i	i	nt	i	i	i	nt	nt	nt	nt
SMILES	RGS4 block	MrgX1 allo act	Cl transport mod	MrgX1 ag	RGS4 pot	MrgX1 antagonist	MrgX1 ant reconf	HEK293 Ca flux	HEK293 Ca counter	HEK293 Ca cntr2
CN(C(=O)c1ccncc1)c1ccccc1	i	i	0.82	i	i	i	nt	nt	nt	nt
COc1ccccc1-c1nnc(SC2CCc3ccccc3NC2=O)s1 (centres undefined)	i	i	2.08	i	i	-6.39*	i	i	i	i
CC(=O)c1ccc(NC(=O)CCNC(=O)c2ccc(Cl)cc2)cc1	i	i	nt	i	i	i	nt	nt	nt	nt
CC1(C)CC(NCc2ccncc2)CC(C)(C)N1	i	i	-0.376	i	i	-9.66*	85.6%*	i	i	i
CCOC(=O)c1cnn(-c2ccc(C)cc2)c1N	i	i	0.0613	i	i	-4.69*	i	i	i	i
CNC(=O)CSc1nnc(-c2cccnc2)n1-c1ccc(C)cc1	i	i	-0.413	i	i	-5.64*	i	i	i	i
